Measured values pooled from the literature.
Target: Mitogen-activated protein kinase kinase kinase 12 (MAP3K12, Homo sapiens, UniProt Q12852)
Residues used in one study (Q12852 1-859): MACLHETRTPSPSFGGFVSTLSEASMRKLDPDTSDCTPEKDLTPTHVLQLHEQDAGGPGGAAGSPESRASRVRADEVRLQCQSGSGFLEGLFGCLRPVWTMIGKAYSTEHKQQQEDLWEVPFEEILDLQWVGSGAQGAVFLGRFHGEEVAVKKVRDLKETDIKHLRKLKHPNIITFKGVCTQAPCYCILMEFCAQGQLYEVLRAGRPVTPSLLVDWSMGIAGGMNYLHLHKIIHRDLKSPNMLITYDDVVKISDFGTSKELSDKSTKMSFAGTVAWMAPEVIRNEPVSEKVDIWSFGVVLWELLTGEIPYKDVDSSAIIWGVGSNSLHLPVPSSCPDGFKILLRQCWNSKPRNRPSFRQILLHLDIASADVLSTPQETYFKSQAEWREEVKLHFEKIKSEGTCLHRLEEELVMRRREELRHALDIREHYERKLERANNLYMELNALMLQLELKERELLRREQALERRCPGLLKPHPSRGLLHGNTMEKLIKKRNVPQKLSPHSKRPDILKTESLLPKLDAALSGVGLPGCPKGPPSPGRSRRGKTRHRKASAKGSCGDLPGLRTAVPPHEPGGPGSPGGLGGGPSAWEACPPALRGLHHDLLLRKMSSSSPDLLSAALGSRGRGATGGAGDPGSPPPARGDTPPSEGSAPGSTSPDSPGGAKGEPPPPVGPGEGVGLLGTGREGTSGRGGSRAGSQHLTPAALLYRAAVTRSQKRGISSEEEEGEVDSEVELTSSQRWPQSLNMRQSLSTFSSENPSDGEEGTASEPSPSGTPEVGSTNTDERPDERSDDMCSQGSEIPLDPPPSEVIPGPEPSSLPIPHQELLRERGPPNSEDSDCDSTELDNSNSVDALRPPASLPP

Structure (SMILES)	effect on	technique	concentration	remaining binding
C[C@@H]1CN(c2cc(-c3n[nH]c4ccc(OC5(C)CC5)cc34)ncn2)C[C@H](C)O1	cell-free assay	competition with immobilised ligand	0.1 µM	82%
Cc1cnc(Nc2ccc(C(=O)N3CCC(N4CCCC4)CC3)cc2)nc1-c1cc2ccccc2s1	binding	competition with immobilised ligand	1 µM	8.3%
O=C(NS(=O)(=O)c1ccc(NCC2CCOCC2)c([N+](=O)[O-])c1)c1ccc(N2CCN(Cc3ccc(C(F)(F)F)cc3-c3ccc(Cl)cc3)CC2)cc1Oc1cnc2[nH]ccc2c1	cell-free assay	competition with immobilised ligand	1 µM	100%
C[C@H]1CCN(c2nccc(-c3cnn4ncccc34)n2)C1	binding	–	1 µM	100%
COc1cnc(Nc2cccc(S(N)(=O)=O)c2)nc1N1CCN(c2ccccc2)CC1	binding	competition with immobilised ligand	1 µM	72%
O=C(Nc1c[nH]nc1C(=O)NC1CCNCC1)c1cc(F)cc(F)c1	binding	competition with immobilised ligand	1 µM	88%
O=C(c1ccc(Nc2nccc(-c3cc4ccccc4s3)n2)cc1)N1CCC(N2CCCC2)CC1	binding	competition with immobilised ligand	1 µM	28%
Nc1ncc2c(n1)-c1c([nH]c3ccc(C#CC4CC4)cc13)CCCC2	binding	competition with immobilised ligand	1 µM	93%
COc1cnc(Nc2cccc(S(N)(=O)=O)c2)nc1N1CCN(c2ccccc2)C(=O)C1	binding	competition with immobilised ligand	1 µM	82%
O=C(Nc1cnc(Oc2ccc(F)cc2)nc1)N1CCc2ncccc2[C@@H]1c1ccc(F)cc1	cell-free assay	competition with immobilised ligand	1 µM	100%
CN(c1nccc(-c2cnn3ncccc23)n1)C1CC1	binding	–	1 µM	100%
CN([C@@H]1CCc2c(CC(=O)O)c3ccccc3n2C1)S(=O)(=O)c1ccc(F)cc1	cell-free assay	competition with immobilised ligand	1 µM	100%
CN(CCCC(F)(F)F)c1nccc(-c2cnn3ncccc23)n1	binding	–	1 µM	100%
FC(F)(F)Oc1cccc(-c2cnc3ccc(-c4ccncc4)nn23)c1	cell-free assay	competition with immobilised ligand	5 µM	45%
CC1CCCN1c1nccc(-c2cnn3ncccc23)n1 (centres unmarked)	binding	–	1 µM	100%
CNCc1ccccc1-c1csc([C@H](C)Nc2nc(C)nc3cc(OC)c(OC)cc23)c1	cell-free assay	competition with immobilised ligand	1 µM	97%
CN(C)c1ncc(F)c(-c2cnn3ncccc23)n1	binding	–	1 µM	72%
O=C(c1ccc(Nc2ncc(Cl)c(-c3ccc(Cl)s3)n2)cc1)N1CCC(N2CCCC2)CC1	binding	competition with immobilised ligand	1 µM	7.8%
Cc1nc(N2CC[C@@H](O)C2)ncc1-c1cc(C(F)(F)F)cc2[nH]ncc12	binding	competition with immobilised ligand	1 µM	99%
CN(C)c1nccc(-c2cnn3ncccc23)n1	binding	–	1 µM	98%
